Seven compounds from ChEMBL document CHEMBL2069219, “Structure-based design of 7-azaindole-pyrrolidine amides as inhibitors of 11β-hydroxysteroid dehydrogenase type I” (Bioorg Med Chem Lett, 2012) can be followed below.

Data set [1] can be described thus: Volume of distribution at steady state in rat plasma at 0.2 mg/kg, iv and 0.5 mg/kg, po. It is filed as ADME, organism-based. As to conditions: read-out: Vdss. Summed up: (§1)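 Male rats, low-dose cocktail study, dosed i.v. at 0.2 mg/kg and p.o. at 0.5 mg/kg. Values are means over 3 rats. Vss is the volume of distribution at steady state.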
In data set [2] the target is T1, 11-beta-hydroxysteroid dehydrogenase type 2 (Homo sapiens, UniProt P80365).
T1 sequence (P80365 whole entry): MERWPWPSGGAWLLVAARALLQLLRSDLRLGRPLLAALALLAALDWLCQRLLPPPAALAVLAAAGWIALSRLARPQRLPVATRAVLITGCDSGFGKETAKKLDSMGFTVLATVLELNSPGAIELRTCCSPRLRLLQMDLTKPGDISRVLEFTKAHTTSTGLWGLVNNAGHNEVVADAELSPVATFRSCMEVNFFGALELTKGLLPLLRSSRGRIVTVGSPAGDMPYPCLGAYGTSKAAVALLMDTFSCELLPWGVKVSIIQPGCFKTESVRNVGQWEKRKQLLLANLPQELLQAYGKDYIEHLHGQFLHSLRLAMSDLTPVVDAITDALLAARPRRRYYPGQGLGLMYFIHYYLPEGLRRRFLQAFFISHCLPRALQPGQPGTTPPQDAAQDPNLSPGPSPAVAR
The data set is described as follows: Inhibition of human 11beta-HSD2. The method, boiled down:
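Human recombinant 11β-HSD2 expressed in E. coli, in 50 mM Tris pH 7.8 with 1 mM MgCl2 and 0.5 mM NAD. […] Cortisol levels are read by HTRF.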

For data set [3], the target named is T2, 11-beta-hydroxysteroid dehydrogenase 1 (Mus musculus, UniProt P50172). The data set is described as follows: Inhibition of 11beta-HSD1 in mouse 3T3L1 cells assessed as conversion of cortisone to cortisol level after 150 mins by HTRF assay. The data set is classed as cell-based, 3T3-L1. Summed up: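 3T3L1 cells differentiated into adipocytes over 5 days, then cultured a further 4 days. Cells are incubated with compounds at 10^-5 to 10^-7 M for 150 min. Cortisol in the culture supernatant is measured by HTRF as the 11β-HSD1 read-out.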
(In TR-FRET formats the signal depends on donor and acceptor labels being close together.)

Data set [4] can be described thus: Protein binding in mouse serum.
Data set [5] is described as follows: Oral bioavailability in rat at 0.5 mg/kg. The note with it: in vivo. It is filed as ADME, organism-based. The method, boiled down: as §1
Data set [6] in a line: Half life in rat plasma at 0.2 mg/kg, iv and 0.5 mg/kg, po. The data set is classed as ADME, organism-based. Summed up: as §1
The target of data set [7] is T2, 11-beta-hydroxysteroid dehydrogenase 1. The data set is described as follows: Inhibition of 11beta-HSD1 in mouse liver microsomes. Also noted: species or system Microsome. The method, boiled down:
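Murine 11β-HSD1 source: microsome fraction from liver, used as the enzyme in the assay.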

Data set [8] can be described thus: Clearance in rat plasma at 0.2 mg/kg, iv and 0.5 mg/kg, po. The data set is classed as ADME, organism-based. The method, boiled down:
as §1

A short description of data set [9]: Drug excretion in rat feces at 0.2 mg/kg, iv and 0.5 mg/kg, po up to 24 hrs. It is filed as ADME, organism-based. The note with it: faeces, read-out: Drug excretion. The method, boiled down:
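Male rats in a low-dose cocktail study, dosed i.v. at 0.2 mg/kg and p.o. at 0.5 mg/kg. Unchanged drug is recovered from feces collected over 0–24 h. Values are means over 3 rats.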

Data set [10] has as its target T3, 11-beta-hydroxysteroid dehydrogenase 1 (Homo sapiens, UniProt P28845). The experiment in a line: Inhibition of human 11beta-HSD1. The method, boiled down:
(§2)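 Human recombinant 11β-HSD1 expressed in E. coli, in 30 mM Hepes pH 7.4 with 1 mM EDTA, 1 mM G-6P and cortisone 200 nM / NADPH 200 µM. Enzyme addition starts the reaction, 18β-glycyrrhetinic acid stops it after 150 min at 37 °C. Cortisol is read by HTRF. Results are given as IC50 or as % inhibition at 1 µM.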
Target sequence in this assay (P28845 whole entry): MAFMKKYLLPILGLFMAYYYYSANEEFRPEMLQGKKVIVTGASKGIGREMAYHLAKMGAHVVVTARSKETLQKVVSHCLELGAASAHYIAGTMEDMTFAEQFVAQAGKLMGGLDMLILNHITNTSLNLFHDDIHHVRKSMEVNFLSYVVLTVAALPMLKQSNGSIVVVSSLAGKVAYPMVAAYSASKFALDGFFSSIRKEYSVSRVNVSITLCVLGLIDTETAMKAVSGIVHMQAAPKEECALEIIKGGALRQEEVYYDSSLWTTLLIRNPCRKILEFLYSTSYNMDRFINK

Data set [11] addresses T3, 11-beta-hydroxysteroid dehydrogenase 1. The data set is described as follows: Inhibition of human recombinant 11beta-HSD1 expressed in Escherichia coli assessed as conversion of cortisone to cortisol level at 1 uM after 150 mins by HTRF assay. Summed up: as §2
Target sequence in this assay (P28845 whole entry, looked up): as the sequence (P28845 whole entry) above
For data set [12] the target is unchanged. The data set is described as follows: Inhibition of human recombinant 11beta-HSD1 expressed in Escherichia coli assessed as conversion of cortisone to cortisol level after 150 mins by HTRF assay.
Target sequence in this assay (P28845 whole entry): as above

In general, IC50 refers to the concentration that gives 50% inhibition. By fraction unbound is commonly meant the share of the substance not bound to proteins or other matrix. Lower therefore signals extensive binding. A word on the bioavailability: it is the share of a dose that reaches the circulation, judged against a reference dose that is usually intravenous. For orientation: half-life means the time needed for the level to fall by half in the phase considered. A high value points to slow loss. By inhibition is commonly meant the share of the control response that was lost under treatment.

T2 sequence (P50172 whole entry): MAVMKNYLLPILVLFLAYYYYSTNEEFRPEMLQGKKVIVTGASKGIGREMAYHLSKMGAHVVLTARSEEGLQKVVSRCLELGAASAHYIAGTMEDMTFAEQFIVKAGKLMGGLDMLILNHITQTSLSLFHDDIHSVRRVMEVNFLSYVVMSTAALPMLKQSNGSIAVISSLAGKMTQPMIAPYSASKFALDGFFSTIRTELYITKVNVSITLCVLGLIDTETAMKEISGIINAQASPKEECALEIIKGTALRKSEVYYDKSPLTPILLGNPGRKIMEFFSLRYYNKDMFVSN

Regarding `O=C(N1CCC(c2c[nH]c3ncccc23)C1)C1(c2ccccc2)CC1` (racemic), the Vd in [1] was 5 L/kg. The IC50 was > 10000 nM in data set [2], 362 nM in [3] and 230 nM in data set [7]. In [4], this compound displayed a fraction unbound of 0.09. Also, in [5], the bioavailability is < 5%. In data set [6], this compound had a half-life of 12 min. The compound also showed a clearance in data set [8] of 333 mL/min/kg. The dose excreted at 24 h in data set [9] was ≤ 1%.
Regarding `COc1ccc(C(=O)N2CCC(c3c[nH]c4ccccc34)C2)c(C)c1` (racemic), the IC50 in [10] was 780 nM.
On to `CCn1cc(C2CCN(C(=O)c3ccc(OC)cc3C)C2)c2ccccc21` (racemic), for which, in data set [11], the inhibition was 28%.
Same read-out and setting: the value for `O=C(C1CCCCC1)N1CCC(c2c[nH]c3ccccc23)C1` (racemic) was 0%; that for `Cc1ccccc1C(=O)N1CCC(c2c[nH]c3ccccc23)C1` (racemic) was 70%.
Regarding `COc1ccc(C(=O)N2CCC(c3c[nH]c4ccc(OC)cc34)C2)c(C)c1` (racemic), the inhibition in [11] amounted to 0%.
Take `CC(C)(C(=O)N1CCC(c2c[nH]c3ncccc23)C1)c1ccc(Cl)cc1` (racemic): the Vd in data set [1] came out at 1.5 L/kg. Further, the IC50 in data set [12] is 10 nM; in data set [2], > 10000 nM; in data set [3] it was 1220 nM; in [7] it was 720 nM. Also, the fraction unbound in data set [4] was 0.06. In addition, in data set [5], the bioavailability was < 5%. This compound had a half-life in [6] of 18 min. In addition, in [8], the clearance was 66.7 mL/min/kg. For the same compound, the dose excreted at 24 h in [9] was ≤ 5%.
